Results taken from ChEMBL document CHEMBL1151197, “Molecular-targeted antitumor agents: the Saururus cernuus dineolignans manassantin B and 4-O-demethylmanassantin B are potent inhibitors of hypoxia-activated HIF-1” (J Nat Prod, 2004).
Active and inactive are the calls of the source. The rule behind the calls is not given here.

Tests used:
Format in all cases: cell-based
[1] = molecular target: T1, Hypoxia inducible factors; HIF-1-alpha, HIF-2-alpha (Homo sapiens, UniProt Q16665+Q99814); assay: Inhibition of hypoxia-induced HIF1 activation in human T47D cells after 16 hrs by pTK-HRE3-luciferase reporter gene assay
Procedure, shortened: (§1)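 Reporter: T47D cells electroporated with pTK-HRE3-luc (140 V, 70 ms, 1 pulse), plated 4.5 × 10^4 cells/well, after 24 h pretreated with serial dilutions for 30 min at 37 °C, then hypoxia (1% O2/5% CO2/94% N2) for 16 h at 37 °C. Luciferase read from lysates; triplicate wells, means ± SD. pGL3-Control cells run as counter-screen.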

[2] = molecular target: T1, Hypoxia inducible factors; HIF-1-alpha, HIF-2-alpha; assay: Inhibition of hypoxia-induced HIF1 activation in human T47D cells at 100 nM after 16 hrs by pTK-HRE3-luciferase reporter gene assay; procedure, shortened: as §1
[3] = molecular target: T1, Hypoxia inducible factors; HIF-1-alpha, HIF-2-alpha; assay: Inhibition of 1,10-phenathroline-induced HIF1 activation in human T47D cells after 16 hrs at >=10 nM by pTK-HRE3-luciferase reporter gene assay; design: scale not given: the % may be the effect or the level left
Procedure, shortened: (§2)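 T47D cells electroporated with pTK-HRE3-luc (140 V, 70 ms, 1 pulse), plated 4.5 × 10^4 cells/well, after 24 h given a dilution series for 30 min at 37 °C, then 10 µM 1,10-phenanthroline for 16 h at 37 °C. Luciferase read from cell lysates; quadruplicate wells. Specificity counter-screen used pGL3-Control-transfected cells.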

[4] = molecular target: T1, Hypoxia inducible factors; HIF-1-alpha, HIF-2-alpha; assay: Inhibition of 1,10-phenathroline-induced HIF1 activation in human T47D cells after 16 hrs at >=30 nM by pTK-HRE3-luciferase reporter gene assay; design: scale not given: the % may be the effect or the level left; procedure, shortened: as §2
T47D [5] = assay: Inhibition of hypoxia-induced VEGF production in human T47D cells after 16 hrs by ELISA
Procedure, shortened: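 T47D cells at 3 × 10^4 cells/well, 30 min compound pretreatment, then 16 h hypoxia (1% O2). Secreted VEGF measured in conditioned medium by sandwich ELISA (OD450, 540 nm correction) against a standard curve. Values normalized to viable cell number from Neutral Red uptake (OD540 minus 630 nm, cell-number standard curve). Quadruplicate; mean ± SEM; ANOVA with Fisher's PLSD.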

[6] = molecular target: T1, Hypoxia inducible factors; HIF-1-alpha, HIF-2-alpha; assay: Inhibition of hypoxia-induced HIF1 activation in human T47D cells at 10 nM after 16 hrs by pTK-HRE3-luciferase reporter gene assay; procedure, shortened: as §1
[7] = molecular target: Hypoxia-inducible factor 1-alpha (Homo sapiens) (UniProt Q16665); assay: Inhibition of hypoxia-induced nuclear HIF1 alpha level in human T47D cells at 10 to 100 nM preincubated for 30 mins before addition of hypoxia measured after 4 hrs by Western blotting
Procedure, shortened: (§3)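 Seeded at 1.7 × 10^5 cells/cm2 overnight, T47D cells got 10 or 100 nM for 30 min, then 4 h of hypoxia or 10 µM 1,10-phenanthroline at 37 °C. Nuclear extracts prepared by NP-40 lysis and 500 mM KCl extraction, separated on 7% SDS-PAGE. Blots probed with anti-HIF-1α (1:500), stripped, reprobed for HIF-1β (1:1500); ABC/ECL detection, Ponceau-S loading check.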

[8] = molecular target: Hypoxia-inducible factor 1-alpha (Homo sapiens) (UniProt Q16665); assay: Inhibition of 1,10-phenathroline-induced nuclear HIF1 alpha level in human T47D cells at 10 to 100 nM preincubated for 30 mins before addition of 1,10-phenathroline measured after 4 hrs by Western blotting; procedure, shortened: as §3
T47D [9] = assay: Inhibition of hypoxia-induced nuclear HIF1 beta level in human T47D cells at 10 to 100 nM preincubated for 30 mins before addition of hypoxia measured after 4 hrs by Western blotting; procedure, shortened: as §3
T47D [10] = assay: Inhibition of 1,10-phenathroline-induced nuclear HIF1 beta level in human T47D cells at 10 to 100 nM preincubated for 30 mins before addition of 1,10-phenathroline measured after 4 hrs by Western blotting; procedure, shortened: as §3

Hypoxia-inducible factor 1-alpha (Homo sapiens), sequence (Q16665 whole entry, looked up): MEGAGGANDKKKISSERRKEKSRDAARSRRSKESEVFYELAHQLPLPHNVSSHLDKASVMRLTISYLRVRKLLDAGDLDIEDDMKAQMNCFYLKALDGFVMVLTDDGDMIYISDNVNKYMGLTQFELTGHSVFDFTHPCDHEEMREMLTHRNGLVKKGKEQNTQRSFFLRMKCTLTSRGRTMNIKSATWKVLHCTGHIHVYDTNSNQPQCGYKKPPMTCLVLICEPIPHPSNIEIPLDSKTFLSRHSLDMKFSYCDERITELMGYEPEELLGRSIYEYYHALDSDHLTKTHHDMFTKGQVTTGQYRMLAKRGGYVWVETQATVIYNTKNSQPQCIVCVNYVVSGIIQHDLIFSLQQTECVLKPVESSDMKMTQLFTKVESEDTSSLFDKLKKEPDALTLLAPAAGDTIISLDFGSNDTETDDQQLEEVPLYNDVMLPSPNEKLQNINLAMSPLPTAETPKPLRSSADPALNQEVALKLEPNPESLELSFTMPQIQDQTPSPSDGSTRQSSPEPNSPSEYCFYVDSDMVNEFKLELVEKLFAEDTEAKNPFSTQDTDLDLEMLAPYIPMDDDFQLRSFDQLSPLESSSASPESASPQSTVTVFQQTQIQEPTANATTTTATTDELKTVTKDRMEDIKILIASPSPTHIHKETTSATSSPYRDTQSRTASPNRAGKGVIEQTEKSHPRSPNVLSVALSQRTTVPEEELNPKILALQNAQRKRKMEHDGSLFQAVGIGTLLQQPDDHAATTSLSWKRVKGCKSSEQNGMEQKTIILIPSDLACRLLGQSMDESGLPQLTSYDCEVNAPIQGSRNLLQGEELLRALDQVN

| SMILES | IC50 [1] [nM] | Activity [2] | Activity [3] [%] | Activity [4] [%] | Activity (T47D [5]) | Activity [6] | Activity [7] | Activity [8] | Activity (T47D [9]) | Activity (T47D [10]) |
| --- | --- | --- | --- | --- | --- | --- | --- | --- | --- | --- |
| COc1cc([C@@H](O)[C@@H](C)Oc2ccc([C@H]3O[C@H](c4ccc(O[C@H](C)[C@H](O)c5ccc6c(c5)OCO6)c(OC)c4)[C@H](C)[C@H]3C)cc2OC)ccc1O (mixture of isomers) [4-O-DEMETHYLMANASSANTIN B] | 30 | Active | < 50 | < 50 | Active | – | – | – | – | – |
| COc1ccc([C@@H](O)[C@@H](C)Oc2ccc([C@H]3O[C@H](c4ccc(O[C@H](C)[C@H](O)c5ccc6c(c5)OCO6)c(OC)c4)[C@H](C)[C@H]3C)cc2OC)cc1OC (relative stereo) [MANASSANTIN B] | 3 | – | < 50 | < 50 | Active | Active | Active | inactive | inactive | inactive |
